Source: ChEMBL document CHEMBL4118256, “Second Generation of Mannich Base-Type Derivatives with in Vivo Activity against Trypanosoma cruzi” (J Med Chem, 2018)
Active and inactive are the calls of the source. The rule behind the calls is not given here.

Key:
Trypanosoma cruzi [1] = assay: Antitrypanosomal activity against Trypanosoma cruzi MHOM/Pe/2011/Arequipa DTU 5 epimastigotes assessed as effect on parasite glycerol pathway by measuring increase in glycerol excretion at IC25 after 72 hrs by 1H NMR method; type: functional, organism-based
Summary of the method: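 Arequipa epimastigotes exposed at IC25 for 72 h alongside an untreated control. Excreted catabolites were analysed by 1H NMR, and each peak is reported as % variation versus the control. Three separate determinations.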

Mus musculus [2] = assay: (§1) Nephrotoxicity in Balb/c mouse infected with Trypanosoma cruzi MHOM/Pe/2011/Arequipa DTU 5 trypamastigotes assessed as increase in urea level in serum at 100 mg/kg, po once daily for 5 consecutive days starting from day 10 post infection measured on day 16 post infection by biochemical analysis relative to control; type: toxicity, organism-based; conditions: in vivo
Mus musculus [3] = assay: as §1, with “Hepatotoxicity” for “Nephrotoxicity”, “change” for “increase”, “ratio of serum […] to GPT” for “urea”, “level” for “level in serum”, “127” for “16”; type: toxicity, organism-based; conditions: in vivo
Trypanosoma cruzi [4] = assay: (§2) Antitrypanosomal activity against Trypanosoma cruzi MHOM/Pe/2011/Arequipa DTU 5 trypamastigotes infected in Balb/c mouse assessed as reduction in parasitaemia reactivation in spleen tissue at 100 mg/kg, po pretreated once daily for 5 consecutive days starting from day 75 post infection followed by cyclophosphamide-induced immunosuppression on day 100 post infection every 4 days for a maximum of 3 doses measured on day 127 post infection by PCR method; type: functional; set-up: scale not given: the % may be the effect or the level left
Mus musculus [5] = assay: as §1, with “as change” for “as increase”, “day 75” for “day 10”, “day 127” for “day 16”; type: toxicity, organism-based; conditions: in vivo
Mus musculus [6] = assay: (§3) Hepatotoxicity in Balb/c mouse infected with Trypanosoma cruzi MHOM/Pe/2011/Arequipa DTU 5 trypamastigotes assessed as change in alkaline phosphatase level at […], po once daily for 5 consecutive days starting from day 75 post infection measured on day 81 post infection by biochemical analysis relative to control; type: toxicity, organism-based; conditions: in vivo
Summary of the method: (§4)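 Serum clinical chemistry in Arequipa-infected female BALB/c mice. Oral 20 mg·kg-1 per day for 5 days, started day 10 or day 75 pi. Samples taken at day 16 pi or day 81 pi, and on necropsy day. Markers: CK-MB and LDH (U/L), AST, ALT and alkaline phosphatase (U/L), total bilirubin. Results scored relative to infected untreated controls; uninfected reference n = 15.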

Mus musculus [7] = assay: as §3, with “total bilirubin” for “alkaline phosphatase”; type: toxicity, organism-based; conditions: in vivo; summary of the method: as §4
Mus musculus [8] = assay: as §1, with “change” for “increase”, “uric acid” for “urea”, “20” for “100”, “127” for “16”; type: toxicity, organism-based; conditions: in vivo
Trypanosoma cruzi [9] = assay: as §2, with “at 20” for “at 100”, “day 10” for “day 75”; type: functional; set-up: scale not given: the % may be the effect or the level left
Mus musculus [10] = assay: as §1, with “decrease” for “increase”, “uric acid” for “urea”, “20” for “100”, “75” for “10”, “81” for “16”; type: toxicity, organism-based; set-up: scale not given: the % may be the effect or the level left; conditions: in vivo
Trypanosoma cruzi [11] = assay: Antitrypanosomal activity against Trypanosoma cruzi MHOM/Pe/2011/Arequipa DTU 5 trypamastigotes infected in Balb/c mouse assessed as reduction in splenomegaly at 20 mg/kg, po once daily for 5 consecutive days starting from day 10 post infection measured on day 127 post infection relative to control; type: functional, organism-based
Mus musculus [12] = assay: as §1, with “Hepatotoxicity” for “Nephrotoxicity”, “change” for “increase”, “ratio of serum ALT to GPT” for “urea”, “level” for “level in serum”, “20” for “100”, “127” for “16”; type: toxicity, organism-based; conditions: in vivo; summary of the method: as §4
Trypanosoma cruzi [13] = assay: as §2, with “in lung” for “in spleen”, “at 20” for “at 100”, “day 10” for “day 75”; type: functional; set-up: scale not given: the % may be the effect or the level left
Summary of the method: (§5)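 Necropsy on day 127 pi after oral treatment and cyclophosphamide immunosuppression. Tissue DNA was amplified by PCR targeting the ~300 bp T. cruzi SOD gene, 200 nM each primer, 30 cycles with 55.5 °C annealing. Products run on 2 % agarose; positive organs counted out of six mice.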

Mus musculus [14] = assay: (§6) Hepatotoxicity in Balb/c mouse infected with Trypanosoma cruzi MHOM/Pe/2011/Arequipa DTU 5 trypamastigotes assessed as increase in total bilirubin level at 20 mg/kg, po once daily for 5 consecutive days starting from day 75 post infection measured on day 81 post infection by biochemical analysis relative to control; type: toxicity, organism-based; conditions: in vivo
Mus musculus [15] = assay: as §6, with “change” for “increase”, “ratio of serum ALT to GPT” for “total bilirubin”, “127” for “81”; type: toxicity, organism-based; conditions: in vivo; summary of the method: as §4
Trypanosoma cruzi [16] = assay: as §2, with “in esophagus” for “in spleen”, “at 20” for “at 100”, “day 10” for “day 75”; type: functional; set-up: scale not given: the % may be the effect or the level left; summary of the method: as §5
Trypanosoma cruzi [17] = assay: as §2, with “in adipose” for “in spleen”, “at 20” for “at 100”, “day 10” for “day 75”; type: functional; set-up: scale not given: the % may be the effect or the level left; summary of the method: as §5
Mus musculus [18] = assay: as §6, with “ratio of serum ALT to GPT” for “total bilirubin”; type: toxicity, organism-based; conditions: in vivo
Trypanosoma cruzi [19] = assay: Antitrypanosomal activity against Trypanosoma cruzi MHOM/Pe/2011/Arequipa DTU 5 trypamastigotes infected in Balb/c mouse assessed as reduction in Ig-G level in serum at 20 mg/kg, po once daily for 5 consecutive days starting from day 10 post infection measured on day 100 post infection by ELISA; type: functional, organism-based
Summary of the method: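 Female BALB/c mice (8-10 weeks, 20-25 g), six per group, infected i.p. with 5 x 10^5 Arequipa bloodstream trypomastigotes. Compound was given orally once daily for 5 days from day 10 or day 75 pi, at 20 mg·kg-1 per day in 5 % DMSO/0.5 % HPMC. Anti-T. cruzi IgG in serum was measured by ELISA with Fe-SOD antigen, read as OD 490 nm.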

Mus musculus [20] = assay: Toxicity in Balb/c mouse assessed as death at 20 mg/kg, po once daily for 5 consecutive days starting from day 10 post infection; type: organism-based; conditions: in vivo
Summary of the method: (§7)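 Female BALB/c mice (8-10 weeks, 20-25 g), groups of six, infected i.p. with 5 x 10^5 Arequipa bloodstream trypomastigotes. Dosing was oral, 20 mg·kg-1 per day for 5 days, given as a 2 mg·mL-1 suspension in 5% DMSO/0.5% hydroxypropyl methylcellulose. Treatment started day 10 pi (acute phase) or day 75 pi (chronic phase). Deaths and body-mass loss were monitored during and after treatment.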

Mus musculus [21] = assay: as §6, with “10” for “75”, “127” for “81”; type: toxicity, organism-based; conditions: in vivo
Trypanosoma cruzi [22] = assay: as §2, with “in bone marrow” for “in spleen”, “at 20” for “at 100”, “day 10” for “day 75”; type: functional; set-up: scale not given: the % may be the effect or the level left; summary of the method: as §5
Mus musculus [23] = assay: as §1, with “Cardiotoxicity” for “Nephrotoxicity”, “change” for “increase”, “ratio of creatine kinase” for “urea level”, “muscle to brain” for “serum”, “20” for “100”; type: toxicity, organism-based; conditions: in vivo; summary of the method: as §4
Mus musculus [24] = assay: Toxicity in Balb/c mouse assessed as death at 20 mg/kg, po once daily for 5 consecutive days starting from day 75 post infection; type: organism-based; conditions: in vivo; summary of the method: as §7

## COc1ccc(C(=O)CCN2CCN(c3ccc(F)cc3)CC2)cc1
Trypanosoma cruzi [1]
  Activity: Active
Mus musculus [2]
  Activity: <= 30%
Mus musculus [3]
  Activity: < 10%

## COc1ccc(C(=O)CCN2CCN(c3ccc(Cl)cc3)CC2)cc1
Trypanosoma cruzi [4]
  Activity: 78%
Mus musculus [5]
  Activity: < 10%
Mus musculus [6]
  Activity: < 10%

## COc1ccc(C(=O)CCN2CCN(c3ccc([N+](=O)[O-])cc3)CC2)cc1
Mus musculus [7]
  Activity: < 10%

## O=C(Cn1ccnc1[N+](=O)[O-])NCc1ccccc1 [BENZNIDAZOLE]
Mus musculus [8]
  Activity: < 10%
Trypanosoma cruzi [9]
  Activity: 33%
Mus musculus [10]
  Activity: > 40%
Trypanosoma cruzi [11]
  Activity: Active
Mus musculus [12]
  Activity: < 10%
Trypanosoma cruzi [13]
  Activity: 33%
Mus musculus [14]
  Activity: <= 30%
Mus musculus [15]
  Activity: < 10%
Trypanosoma cruzi [16]
  Activity: 33%
Trypanosoma cruzi [17]
  Activity: 33%
Mus musculus [18]
  Activity: <= 20%
Trypanosoma cruzi [19]
  Activity: Active
Mus musculus [20]
  Activity: Non-Toxic
Mus musculus [21]
  Activity: <= 10%
Trypanosoma cruzi [22]
  Activity: 33%
Mus musculus [23]
  Activity: < 10%
Mus musculus [24]
  Activity: Non-Toxic
